This passage reports self-cleavage results from the RNAGym collection of RNA variant scans (doi:10.1002/anie.201605470).

The labels stand for the following.
B1: Osa-1-4 twister ribozyme (parent)
chain: CCGCCUAACACUGCCAAUGCCGGUCCCAAGCCCGGAUAAAAGUGGAGGGGGCGG

The variants in this data set derive from B1. Briefly: self-cleavage, relative activity (ratio to wild type); higher = more cleavage; co-transcriptional. Summed up:
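In vitro transcription at 37 °C for 2 h allowed the twister ribozyme to cleave itself as it was made. Its 54-nucleotide Oryza sativa template had been synthesised with 97 % wild-type base and 1 % of each other base at the 48 positions downstream of the cleavage site. A template-switching oligonucleotide was used for reverse transcription, followed by PCR amplification and deep sequencing. Whether reads carried upstream sequence set the cleavage status, and relative activity is the fraction cleaved normalised to wild type.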
Regarding A17C G45A, the self-cleavage is 0.24.

Regarding A17G C32G, the self-cleavage came out at 0.15.

As for A17G C32A, the self-cleavage was 0.07.

As to A17G C32U, the self-cleavage turned out to be 0.19.

Regarding A17G A8G, the self-cleavage turned out to be 0.63.

A17G A8C: the self-cleavage was 0.12.

Consider A17G A8U, for which the self-cleavage amounted to 0.49.

Consider A17C G49U, for which the self-cleavage came to 0.05.

On to A17C G49C, for which the self-cleavage stood at 0.04.

Take A17C G49A: the self-cleavage turned out to be 0.05.

As for A17U C26U, the self-cleavage is 1.

As for A17U C26G, the self-cleavage came to 0.09.

For the variant A17U C26A, the self-cleavage came to 0.06.

As for A17C G53C, the self-cleavage was 0.1.

Take A17C G53A: the self-cleavage was 0.86.

Take A17C G53U: the self-cleavage was 0.36.

On to A17U A28U, for which the self-cleavage came out at 0.97.

Consider A17U A28G, for which the self-cleavage was found to be 0.37.

For A17U A28C, the self-cleavage is 0.94.

Take A17C C32A: the self-cleavage came to 0.06.

Consider A17C C32U, for which the self-cleavage stood at 0.05.

A17C C32G: the self-cleavage is 0.08.

A17G U37G: the self-cleavage came out at 1.01.

As to A17G U37C, the self-cleavage turned out to be 1.02.

With A17G U37A, the self-cleavage was determined as 0.63.

With A17U C52A, the self-cleavage came out at 1.02.

A17U C52G: the self-cleavage is 0.98.

As for A17U C52U, the self-cleavage is 1.01.

Take A17G C15G: the self-cleavage was 0.71.

With A17G C15A, the self-cleavage turned out to be 0.78.

With A17G C15U, the self-cleavage stood at 0.71.

Consider A17U A8G, for which the self-cleavage was 0.62.

With A17U A8U, the self-cleavage is 0.42.

Consider A17U A8C, for which the self-cleavage is 0.11.

Regarding A17G U43C, the self-cleavage was 0.72.

For the variant A17G U43A, the self-cleavage came out at 0.81.

With A17G U43G, the self-cleavage is 0.51.

A17C A39C: the self-cleavage is 0.52.

For A17C A39U, the self-cleavage is 0.73.

Take A17C A39G: the self-cleavage is 0.86.

Regarding A17G, the self-cleavage was determined as 0.97.

Consider A17U, for which the self-cleavage is 1.03.

As to A17C A40U, the self-cleavage was determined as 0.16.

Consider A17C A40G, for which the self-cleavage turned out to be 0.28.

Regarding A17C A40C, the self-cleavage came to 0.06.

In the case of A17U A38G, the self-cleavage is 1.02.

Turning to A17U A38C, the self-cleavage turned out to be 0.98.

For A17U A38U, the self-cleavage came out at 1.02.

Regarding A17U A46U, the self-cleavage is 0.1.

With A17U A46G, the self-cleavage is 0.09.

For the variant A17U A46C, the self-cleavage was 0.04.

For the variant A17C C52U, the self-cleavage was 0.78.

As to A17C C52A, the self-cleavage is 0.87.

On to A17C C52G, for which the self-cleavage came to 0.9.

A17C C20A: the self-cleavage was 0.58.

Take A17C C20G: the self-cleavage is 0.1.

Consider A17C C20U, for which the self-cleavage is 0.78.

For A17G A41G, the self-cleavage turned out to be 0.94.

In the case of A17G A41C, the self-cleavage was 0.9.

Take A17G A41U: the self-cleavage stood at 0.94.

As for A17U C21A, the self-cleavage is 0.83.

Turning to A17U C21G, the self-cleavage came out at 0.09.

Take A17U C21U: the self-cleavage came to 1.05.

In the case of A17C G34C, the self-cleavage amounted to 0.14.

For A17C G34U, the self-cleavage was 0.26.

Consider A17C G34A, for which the self-cleavage was 0.34.

As for A17U C9G, the self-cleavage is 0.8.

As to A17U C9U, the self-cleavage stood at 0.81.

Consider A17U C9A, for which the self-cleavage is 0.41.

Take A17C G35C: the self-cleavage is 0.45.

For A17C G35A, the self-cleavage is 0.6.

As for A17C G35U, the self-cleavage came to 0.6.

As to A17U C31U, the self-cleavage is 0.94.

In the case of A17U C31A, the self-cleavage was 0.05.

Turning to A17U C31G, the self-cleavage stood at 0.12.

On to A17G G19C, for which the self-cleavage was 0.29.

A17G G19U: the self-cleavage was found to be 0.52.

With A17G G19A, the self-cleavage was determined as 0.95.

As for A17C G19A, the self-cleavage stood at 0.06.

Consider A17C G19U, for which the self-cleavage is 0.04.

For the variant A17C G19C, the self-cleavage amounted to 0.04.

On to A17G G34A, for which the self-cleavage is 0.73.

Turning to A17G G34C, the self-cleavage stood at 0.41.

Take A17G G34U: the self-cleavage was determined as 0.57.

In the case of A17C C31G, the self-cleavage worked out at 0.05.

With A17C C31U, the self-cleavage is 0.16.

For A17C C31A, the self-cleavage stood at 0.03.

As for A17G C14G, the self-cleavage amounted to 0.29.

For the variant A17G C14U, the self-cleavage amounted to 0.69.

Regarding A17G C14A, the self-cleavage was found to be 0.19.

Take A17C G23A: the self-cleavage was found to be 0.07.

Regarding A17C G23C, the self-cleavage worked out at 0.03.

Take A17C G23U: the self-cleavage worked out at 0.04.

Take A17U A40C: the self-cleavage is 0.09.

For the variant A17U A40G, the self-cleavage is 0.93.

In the case of A17U A40U, the self-cleavage was found to be 0.63.

In the case of A17C C26G, the self-cleavage amounted to 0.07.

Consider A17C C26A, for which the self-cleavage came to 0.03.

As for A17C C26U, the self-cleavage stood at 0.19.

As to A17G G44C, the self-cleavage was determined as 0.88.

For A17G G44U, the self-cleavage stood at 0.74.

Take A17G G44A: the self-cleavage turned out to be 0.88.

For A17U C32G, the self-cleavage was 0.17.

For the variant A17U C32U, the self-cleavage came to 0.25.

On to A17U C32A, for which the self-cleavage was found to be 0.13.

Regarding A17U C27G, the self-cleavage stood at 0.13.

For the variant A17U C27U, the self-cleavage was determined as 0.25.

As for A17U C27A, the self-cleavage worked out at 0.29.

On to A17U C33U, for which the self-cleavage turned out to be 0.85.

For A17U C33G, the self-cleavage turned out to be 0.06.

As to A17U C33A, the self-cleavage stood at 0.19.

With A17C A41C, the self-cleavage turned out to be 0.68.

As for A17C A41G, the self-cleavage was 0.68.

With A17C A41U, the self-cleavage came to 0.81.

For the variant A17G G22C, the self-cleavage amounted to 0.15.

As to A17G G22A, the self-cleavage turned out to be 0.97.

With A17G G22U, the self-cleavage was 0.79.

As for A17G U12C, the self-cleavage is 0.56.

For the variant A17G U12A, the self-cleavage was 0.86.

Regarding A17G U12G, the self-cleavage came to 0.39.

Take A17U A41U: the self-cleavage came to 0.96.

On to A17U A41C, for which the self-cleavage is 0.98.

For A17U A41G, the self-cleavage worked out at 0.9.

As for A17C C27U, the self-cleavage worked out at 0.06.

Consider A17C C27G, for which the self-cleavage was found to be 0.03.

Take A17C C27A: the self-cleavage came to 0.06.

For A17U G13A, the self-cleavage stood at 0.14.

A17U G13C: the self-cleavage stood at 0.03.

With A17G G54C, the self-cleavage is 0.92.

A17G G54U: the self-cleavage turned out to be 0.91.

A17G G54A: the self-cleavage worked out at 0.9.

Consider A17C A38G, for which the self-cleavage was 0.78.

As to A17C A38U, the self-cleavage is 0.66.

Take A17C A38C: the self-cleavage is 0.71.

Turning to A17C G30A, the self-cleavage was 0.04.

Take A17C G30U: the self-cleavage was found to be 0.03.

As for A17C G30C, the self-cleavage was 0.03.

Regarding A17U C11U, the self-cleavage was 0.86.

As to A17U C11G, the self-cleavage amounted to 0.48.

As to A17U C11A, the self-cleavage was 0.7.

A17C A29G: the self-cleavage was determined as 0.05.

Consider A17C A29U, for which the self-cleavage is 0.04.

With A17C A29C, the self-cleavage was 0.03.

In the case of A17G A38G, the self-cleavage is 0.99.

Turning to A17G A38U, the self-cleavage is 0.97.

For the variant A17G A38C, the self-cleavage was 0.96.

For the variant A17G G53A, the self-cleavage was 0.85.

Take A17G G53C: the self-cleavage came to 0.12.

Turning to A17G G53U, the self-cleavage turned out to be 0.54.

On to A17C C21A, for which the self-cleavage is 0.15.

A17C C21G: the self-cleavage was 0.05.

On to A17C C21U, for which the self-cleavage came out at 0.69.

Turning to A17C C11U, the self-cleavage was determined as 0.14.

On to A17C C11A, for which the self-cleavage amounted to 0.06.

In the case of A17C C11G, the self-cleavage is 0.05.

For A17U A39U, the self-cleavage was determined as 1.03.

For A17U A39C, the self-cleavage was found to be 0.98.

Consider A17U A39G, for which the self-cleavage stood at 1.03.

Regarding A17G C21U, the self-cleavage was 0.98.

For A17G C21A, the self-cleavage came to 0.8.

With A17G C21G, the self-cleavage stood at 0.09.

Turning to A17U C20A, the self-cleavage was found to be 0.85.

Consider A17U C20U, for which the self-cleavage was 0.95.

Turning to A17U C20G, the self-cleavage was found to be 0.23.

With A17G U18G, the self-cleavage amounted to 0.85.

Take A17G U18A: the self-cleavage turned out to be 0.94.

Take A17G U18C: the self-cleavage amounted to 0.52.
